# Cneo AK release – Cryptococcus neoformans lysis via adenylate kinase release; C. neoformans lysis, adenylate kinase release luminescence, 4 h; normalised: neutral wells 0, clomiphene wells 100; lysis activity, % at 15 µM; 360,000 compounds, 0.2% hits; AID 651654;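 active means mean lysis activity across replicates of at least 80%, whatever share of replicates individually reach that level; inactive means mean lysis activity below 80%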
#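 Material: C. neoformans cells | Amount: Yeast cell density of 5 × 10^6 cells/mL | Medium: Fresh YPD growth medium | Dosing: Single dose | Times: Static 4 h at 37 °C with compound, 1 h detection | Detection: AK luminescence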
# GSIS activator – primary screen for activators of insulin secretion dependent on glucose, INS-1E cells, GLuc reporter luminescence; INS-1E GLuc reporter insulin secretion, 2-3 h; activation, % at 16.6 µM; 370,000 compounds, 0.61% hits; AID 743287;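 active means lowest replicate activation of at least 40%, so every replicate reaches that level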
# rRNA inh HTS – selective bacterial rRNA inhibition in E. coli; 350,000 compounds, 1.6% hits; E. coli WT GFP vs humanized-ribosome RFP mutants, fluorescence, 24 h; stronger effect = lower value; DMSO median 0, no signal -100; GFP signal change (wild-type ribosome), % (no concentration beside the values);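 active means significant combined selectivity score with lowered wild-type GFP, culture density cut under 30%, mutant RFP and density less affected; inactive means any of these conditions unmet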
# F508del corr – CFTR F508del correction in bronchial cells; CFBE cells, YFP halide quenching; stimulated with forskolin plus potentiator P3; % fluorescence drop versus neutral controls; activity (quench increase), % at 7.58 µM; 350,000 compounds, 0.36% hits; AID 720511;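 active means mean added fluorescence quench of at least 8% versus neutral control, with both replicates also reaching 8%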;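 further: cells transiently co-express mutant CFTR-F508del with the halide-sensitive YFP; corrector assay measuring rescue of mutant channel to the surface after 24 h compound exposure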
# miR-122 sensor – blocks miR-122 activity in Huh7 sensor cells | Huh7 miR-122 Renilla luciferase sensor, 48 h; neutral wells = 0, positive control = 100 | activation (reporter increase), % at 12.5 µM | 340,000 compounds, 0.3% hits | AID 602342;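 active means mean replicate activation score at least 90 and every replicate individually at or above 90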;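 further: higher luciferase means less miR-122 activity so hits act as miR-122 inhibitors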
# Env fusion inh – HIV envelope-mediated fusion inhibition | HeLa-JRFL Env/CEM21 cell fusion, luciferase | inhibition, % at 12.3 µM | 360,000 compounds, 1.1% hits | AID 651610;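 active means mean replicate inhibition score of at least 50 and every replicate individually at or above 50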
# A number is an active result; - = inactive; ? = inconclusive; . = no result shown. Hits are enriched below; roughly 3.1% of the tested compounds scored in any of these assays.
SMILES,Cneo AK release,GSIS activator,rRNA inh HTS,F508del corr,miR-122 sensor,Env fusion inh
CCC(=O)N1[C@H](CN(C)C(C)=O)[C@H](c2ccc(C3=CCCCC3)cc2)[C@@H]1CO,.,-,-,-,.,.
COc1ccc([C@@H]2[C@@H]3C(=O)N(C(C)(C)C)C(=O)[C@@H]3[C@]3(Cc4ccc(Cl)cc4)C(=O)N(c4ccc(OC)cc4)C(=O)N23)cc1,-,-,-,-,.,?
Cc1cc(SCc2ccc(Cl)cc2Cl)nc(=O)[nH]1,-,-,-31,-,-,-
O=C(C[C@@H]1CC[C@H](NC(=O)C2CC2)[C@@H](CO)O1)Nc1nccs1,-,-,-,-,.,-
FC(F)(F)c1ccccc1Cc1c(-c2ccccc2)nc2ccc(Br)cn12,-,-,-27,-,-,-
O=c1[nH]ncc(N/N=C\c2cccnc2)c1Cl,.,-,-,-,.,-
CC(C(=O)Nc1ccc(O)cc1)c1cccc(C(=O)c2ccccc2)c1 (centres undefined),.,-,-36.8,-,-,-
CSCc1ccc(C(=O)OCc2nc3ccccc3s2)o1,-,-,-16,-,-,.
NNC(=O)c1nn(-c2ccc(Cl)cc2)cc1O,-,-,-19,-,-,-
O=C(NN1C(=O)/C(=C/c2ccc(O)c([N+](=O)[O-])c2)SC1=S)c1ccccc1Cl,.,-,-22,-,.,-
O=C(c1ccc2c(c1)N(Cc1ccccc1)C(=O)c1ccccc1S2)N1CCCC1,-,-,-,-,-,.
CCCNC(=O)N1C[C@H](C)[C@@H](OC)CN(C)C(=O)c2cc(NC(=O)C3CCC3)ccc2OC[C@H]1C,.,-,-,-,-,.
Cc1cccc(N(Cc2ccccc2)C(=O)CCl)c1,.,97,-,-,.,-
CC(=O)NCCc1nc2ccccc2n1CCOc1cccc(C)c1,.,59,-28,-,-,-
CC(C)NC(=O)N(C)C[C@H]1Oc2ccc(NS(=O)(=O)c3ccccc3)cc2CC(=O)N([C@@H](C)CO)C[C@H]1C,-,-,-,-,-,-
N#C[C@@H]1[C@H](c2ccc(C3=CCCC3)cc2)[C@@H](CO)N1C(=O)C1CC1,-,-,-,-,.,-
COc1ccc(/C=N/Nc2cc(C)nc(-n3nc(C)cc3C)n2)cc1,.,-,.,.,.,-
CCCn1c(C2CCCN2c2nc(C)cs2)nc2cc(Cl)c(Cl)cc21 (centres undefined),-,-,-,-,.,70
C[C@@H]1CN([C@H](C)CO)C(=O)c2cccc(NS(=O)(=O)c3cccs3)c2O[C@H]1CN(C)S(=O)(=O)c1ccccc1,-,-,-,-,-,.
C[C@@H](NC(=O)[C@H]1[C@H](CO)[C@H]2Cn3c(ccc(C4=CCCCC4)c3=O)[C@@H]1N2)c1ccccc1,-,-,-,-,-,.
C/C=C/c1ccc([C@@H]2[C@@H](C#N)N(c3ncc(CC)s3)[C@H]2CO)cc1,-,-,-,-,.,-
COc1ccc(CC(=O)c2ccc(OC)c(OC)c2)cc1,.,71,-,.,.,-
CCOC(=O)N/N=C/c1ccccc1OCc1ccc(Cl)cc1,.,-,-25,.,.,-
CC(=O)N1CCN(c2nnc(-c3ccccc3)c3ccccc23)CC1,-,40,-,-,-,-
CO[C@@H]1CN(C)C(=O)c2ccc(NC(C)=O)cc2OC[C@H](C)N(Cc2ccccn2)C[C@H]1C,-,-,-,-,-,-
COc1ccccc1CNC(=O)C[C@@H]1CC[C@@H]2[C@H](COc3ccc(NC(C)=O)cc3C(=O)N2C)O1,101,-,-,-,-,-
COc1ccc(NC(=S)N=Nc2c(O)[nH]c3ccccc23)cc1,-,-,-47,-,-,-
Oc1ccc(Br)cc1-c1cc(-c2ccccc2)n[nH]1,-,.,.,.,-,.

# Compound activity deposited in PubChem BioAssay by Broad Institute.
